# From PubChem BioAssay
# HCT116 bCat-KO – beta-catenin-lacking colon tumor cell growth suppression; AID 818; viability, % at 10 µM; hit rate 1.5% among 140,000; HCT116 beta-catenin knockout viability, CellTiter-Glo, 60 h; stronger effect = lower value;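 active = viability at or under a set limit, the compound median less 4 SD, cut at about 6% in these data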
# Autophagy mod – alters autophagy in cells; MEF GFP-LC3 puncta imaging; test concentration mostly 10 µM; calls only at 10 µM (by protocol); hit rate 0.98% among 190,000; AID 463193;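 active = percentage of spot-positive cells more than 3 SD above its plate mean, without a fluorescence outlier flag or 80% toxicity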
# L major viab – reduces viability of Leishmania major promastigotes. resazurin fluorescence viability. inhibition, % at 10 µM. hit rate 9% among 200,000. AID 1063; in the data active = inhibition above about 50%;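 also: promastigotes grown with compound for 44 hours at 28 °C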
# PTEN del growth – PTEN-deleted cell growth suppression; viability, % at 10 µM; hit rate 1.2% among 140,000; HCT116 PTEN-null viability, CellTiter-Glo, 60 h; stronger effect = lower value; AID 827;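 active = viability at or below a set limit, 4 SD under the median of all tested compounds, cut at about 3.7% in these data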;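 also: PTEN knockout HCT116 line with beta catenin targeted HCT116 as companion control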
# Dynein cargo inh – dynein cargo transport inhibition. hit rate 0.47% among 220,000. AID 1381. z-score, hits read low. 3617.4 mouse cells, GR-EGFP nuclear translocation imaging; test concentration mostly 20 µM; stimulated with dexamethasone, 1 µM; stronger effect = lower value;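 active = plate z-score of nuclear minus cytoplasmic receptor signal below a set negative limit, without overly bright fluorescence or cell loss, cut at about -3.5 in these data, passing the limit was not always enough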;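 also: z-score of nuclear minus cytoplasmic ring GR-EGFP intensity difference per well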
#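 Buffer or medium: tet-free, stripped-serum medium; reagent: dexamethasone at 1.0 µM final, 30 min; incubation: 48 h induction, 1 h compound, 30 min dex at 37 °C; measured by: formaldehyde fixation, Hoechst nuclear stain, 10x automated fluorescence imaging; read-out: nuclear-to-cytoplasmic GR-EGFP distribution per well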
# Numbers stand for hits; 0 = inactive; - = no result shown; + = active, no number. Most compounds without a hit are left out; they make up all but 9.2% or so of the library.
SMILES,HCT116 bCat-KO,Autophagy mod,L major viab,PTEN del growth,Dynein cargo inh
O=C(/C=C/c1ccccc1)NCCN1CCOCC1,0,0,63.2,0,0
OCC(CO)(CO)N=Cc1c(O)ccc2ccccc12,0,0,96.8,0,0
COc1cc2nc(NCCCN3CCN(C)CC3)n3nc(-c4ccccc4)nc3c2cc1OC,2.2,+,101,1.9,0
CCOC(=O)c1sc(Nc2ccccc2)nc1C,0,0,0,0,0
CC(=O)Nc1ccc(C(=O)OCC(=O)NCc2ccccc2)cc1,-,0,0,-,0
CCc1ccc(Nc2nnc(SCC(=O)Nc3cccnc3Cl)s2)cc1,0,0,90.1,0,0
Cc1cc(C)c(OCC(=O)Nc2nc(-c3ccccn3)cs2)c(C)c1,-,0,86.6,-,0
COc1ccc(Nc2ccnc(Nc3ccc(OC)cc3)n2)cc1,0,0,100,0,0
O=C(N/N=C/c1ccco1)c1cc(-c2ccc(Cl)s2)[nH]n1,-,0,0,-,0
Cc1ccc(S(=O)(=O)NCCC(=O)N2CCN(Cc3ccccc3)CC2)cc1,0,0,0,0,0
Fc1cc(F)cc(NC(=S)Nc2ccccc2N2CCOCC2)c1,-,0,0,-,0
Cc1cccc(OCCN2CSC(=S)N(C)C2)c1,0,+,100,0,0
NC(=O)N/N=C/C=C/c1ccccc1,-,0,0,-,0
Cc1ccc(NC(=O)C2CCN(S(=O)(=O)c3c(C)noc3C)CC2)cc1C,-,0,98.8,-,0
Cc1ccc(S(=O)(=O)N2CCN(S(=O)(=O)c3ccc(C)cc3)C2c2ccccc2)cc1,0,0,0,0,0
COc1ccc(/C=C/C(=O)c2cc(F)ccc2OC(=O)c2ccccc2)cc1OC,-,0,100,-,0
CC1CCc2c(sc(NC(=O)CSc3nc4c(c(C(F)(F)F)n3)CCc3ccccc3-4)c2C(N)=O)C1 (stereo not drawn),0,0,0,0,0
COc1ccccc1N1CC(O)=C(c2nc3ccccc3c(=O)[nH]2)C1=N,0,0,99,0,0
COCCOCCn1c(/C=C/c2ccccc2)nc2ccccc21,-,0,63.4,-,0
CC(C)C(=O)Nc1ccc(C(=O)c2ccccc2)cc1,0,0,99.0,0,0
Nc1nonc1C(=O)NCCNCc1ccccc1OCc1ccc(F)cc1,0,0,0,0,0
CCOC(=O)C1=C(c2ccccc2)Nc2ncnn2C1c1ccc(OC)c(OC)c1OC (stereo not drawn),0,0,86,0,0
COc1ccc(OC)c(C(Nc2ccccc2)P(=O)(OC(C)C)OC(C)C)c1 (stereo not drawn),-,-,-,-,0
O=C(Nc1ccccc1NC(=O)c1c(F)c(F)c(F)c(F)c1F)c1c(F)c(F)c(F)c(F)c1F,2.4,0,0,2.6,0
O=C(CC(Nc1ccc(F)cc1)c1ccccc1)c1ccccc1 (stereo not drawn),0,0,0,3.4,0
SMILES,HCT116 bCat-KO,Autophagy mod,L major viab,PTEN del growth,Dynein cargo inh
O=C(C(c1ccccc1)c1ccccc1)N1CCN(Cc2ccco2)CC1,0,0,0,0,0
CCCC12C(=O)C(C)(C(c3ccccc3)=C1c1ccccc1)C1C(=O)N(c3ccc(C)cc3)C(=O)C12 (stereo not drawn),0,0,0,0,0
Cc1ccc(S(=O)(=O)NCC(=O)OCC(=O)NC(=O)NC2CCCC2)cc1,-,0,0,-,0
O=C1C(C=NCc2ccncc2)=C(O)c2ccccc21,0,0,0,0,0
O=C(CS(=O)(=O)c1ccccc1)Nc1nc(-c2ccccc2)cs1,0,0,0,0,0
Cc1noc(C)c1S(=O)(=O)N1CCC(C(=O)Nc2ccccn2)CC1,0,0,0,0,0
Cc1ccc(-c2nc(NC(=O)c3cc(C(C)(C)C)nn3C)sc2C)cc1Cl,-,-,-,-,0
c1ccc(Cc2noc(CN3CCC(CN4CCOCC4)CC3)n2)cc1,-,0,0,-,0
CN(CC1CCCO1)S(=O)(=O)c1ccc(C(=O)Nc2nc(-c3ccccn3)cs2)cc1 (stereo not drawn),3.9,0,100,0,0
Cc1c(C(=O)N2CCc3ccccc32)oc2ccccc12,0,0,81,0,0
CN1CCN(Cc2ccc(-c3ccc(Cl)cc3)o2)CC1,0,0,94,0,0
O=[n+]1cc(-c2cccc3ccccc23)n([O-])c2c1CCC2,0,0,0,0,0
CCOC(=O)C(C(=O)OCC)c1cc(Br)c2noc3c2c1C(=O)c1ccccc1-3,1.3,+,100.4,1.1,0
Cc1cc(C)cc(N(CC(=O)NCc2ccc3c(c2)OCO3)C(=O)CCC(=O)Nc2ccccn2)c1,0,0,0,0,0
Brc1ccc(-c2ccc(/C=N/Nc3nc4ccccc4[nH]3)o2)cc1,0,0,79.5,0,0
O=C(CCC1CCCN(Cc2ccc3c(c2)OCCO3)C1)NCc1ccccc1F (stereo not drawn),-,-,-,-,0
Cc1ccc(S(=O)(=O)Nc2ccccc2CNc2ccccn2)cc1,0,0,59,0,0
COc1cc(C(=O)OC2CCN(C)CC2)cc(OC)c1OC,0,0,0,0,0
Clc1ccc(/C=N/c2c(-c3ccc(Cl)cc3)nc3n2CCS3)cc1,0,+,0,0,0
FC(F)(F)c1ccc(/C=N/N2CCN(Cc3ccccc3)CC2)cc1,0,0,54.1,0,0
COc1cccc(Cn2c(NCc3cccnc3)nc3c2c(=O)n(C)c(=O)n3C)c1,0,0,0,0,0
CCCS(=O)(=O)c1c(S(=O)(=O)CCC)c2ccc(C(N)=O)cn2c1C(=O)c1ccc(OC)cc1,-,0,0,-,0
O=C(C1=NNCC1c1ccc(Cl)cc1)C1CO1 (stereo not drawn),2.2,0,0,2.1,0
Cc1occc1-c1nnc(SCC(=O)N2CCCc3ccccc32)n1Cc1ccco1,0,0,74,0,0
O=C(O)/C=C/C(=O)N1Cc2cc3ccccc3nc2C1,-,-,-,-,0
SMILES,HCT116 bCat-KO,Autophagy mod,L major viab,PTEN del growth,Dynein cargo inh
O=C(Cn1nc(-c2ccc(Cl)cc2)c2ccccc2c1=O)NN1CCOCC1,-,-,-,-,0
S=C(Nc1ccccc1)N1CCCCCC1,0,0,0,0,0
CC(NC(=O)c1ccc(-c2cc(C(F)(F)F)ccc2Cl)o1)c1ccccc1 (stereo not drawn),0,0,0,0,0
O=C(CCl)Nc1ccccc1C(=O)c1ccccc1,-,0,0,-,0
CCOc1ccc(-n2cc(-c3ccccc3)c3c(N4CCOCC4)ncnc32)cc1,-,+,0,-,0
CCN(C(=O)c1cc2c(=O)[nH]c3ccc(C)cc3c2s1)c1ccc(OC)cc1,-,-,-,-,0
CCCCCCCCCCCCCCCC(=O)OC[C@H](COP(=O)([O-])OCC[N+](C)(C)C)OC(=O)CCCCCCCCCCCCCCC,0,0,0,0,0
O=C(COC(=O)C1=Cc2ccccc2OC1)NC1CCCC1,0,0,0,0,0
CCOc1cc(CNCC(C)C)c(Cl)cc1OCC(=O)Nc1ccccc1,-,0,81.6,-,0
CC1CC(C)CN(CC(=O)NC(c2ccccc2)c2ccccc2)C1 (stereo not drawn),-,0,0,-,0
